From PubChem BioAssay
PP1 counter: PP1-alpha (human) inhibition in PP5 counter-screen; P62136; purified PP1alpha, OMFP fluorescence; inhibition, % at 6.7 µM; 0.9% of 320,000 active;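 active = inhibition above the mean inhibition of all tested compounds plus 3 SD, computed separately for each screening campaign, cut at about 15% in these data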
Target sequence (P62136 whole entry, looked up): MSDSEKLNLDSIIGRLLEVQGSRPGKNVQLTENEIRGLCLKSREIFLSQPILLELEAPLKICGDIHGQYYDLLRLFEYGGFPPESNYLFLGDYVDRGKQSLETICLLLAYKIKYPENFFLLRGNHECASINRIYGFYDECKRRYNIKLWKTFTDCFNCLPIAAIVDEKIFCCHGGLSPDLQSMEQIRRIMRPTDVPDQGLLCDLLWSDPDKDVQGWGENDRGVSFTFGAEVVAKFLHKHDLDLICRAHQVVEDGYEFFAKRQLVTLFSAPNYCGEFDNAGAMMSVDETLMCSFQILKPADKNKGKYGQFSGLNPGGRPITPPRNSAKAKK
HTR2A ag: mouse HTR2A agonism via beta-arrestin recruitment; 0.66% of 360,000 active; P35363; CHO-K1 mHTR2A beta-arrestin complementation, luminescence; percent of 30 µM serotonin response; activation, % at 7.6 µM;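 active = activation above a run cutoff, the mean activation of all tested compounds plus 3 SD, cut at about 14% in these data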;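 note: 0% = plate median of compound wells and 100% = 30 µM serotonin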
GASC-1 inh: blocks human GASC-1 demethylase activity. 0.069% of 330,000 active. AID 2099. inhibition, % at 2.35 µM. GST-JMJD2C(1-420) H3K9me3 demethylation, DELFIA europium. Q9H3R0;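 active = more than half of a compound's replicate wells show inhibition beyond 50%, single wells judged on their own value; inconclusive = some, but no more than half, of replicates pass 50% inhibition; inactive = no replicate passes 50% inhibition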;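 note: signal counts dimethyl H3K9 product captured on neutravidin plate; 0% = median of DMSO wells and 100% = 0.3 times that DMSO median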
T cell modulator: T cell immune modulators affecting CD8 T cell-vesicle binding; 2C CD8+ T cell-vesicle binding, flow cytometry; active compounds read low; response (vesicle binding), % at 7 µM; 0.068% of 330,000 active; AID 2052;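 active = response, share of CD8 T cells binding vesicles, and their 90th percentile fluorescence all below set limits, cut at about 80% in these data, passing the limit was not always enough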;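 note: values below 100% mean blocked vesicle binding to the CD8+ T cells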
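Incubation: binding step 1.5 h, 37 °C, antibody labelling 20 min, ice; system: murine 2C transgenic CD8+ T lymphocytes; technique: cytometric PE anti-B7-1 and Alexa647 anti-CD8 signals after 1% paraformaldehyde fixation; also added: QL9-charged Drosophila Ld/ICAM-1/B7-1 vesicles; control set: naked versus QL9-loaded vesicles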
PP5 inh: inhibitors of human protein phosphatase 5 (PP5); 0.18% of 320,000 active; P53041; purified PP5c, OMFP substrate fluorescence; inhibition, % at 6.7 µM;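 active = inhibition above the campaign's mean inhibition across all tested compounds plus 3 SD, cut at about 9.5% in these data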;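 note: 0% = DMSO only and 100% = 100 µM cantharidin control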
PP1 inh confirm: confirmation of human PP1 phosphatase inhibitors; purified PP1alpha, OMFP substrate fluorescence; shares compounds with PP1 counter; inhibition, % at 6.7 µM; 52% of 1,900 active;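 active = mean PP1 inhibition above a set limit taken from the earlier primary screen, cut at about 15% in these data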
PP5 counter: inhibits human PP5 phosphatase in PP1 counter-screen. shares compounds with PP1 counter. purified PP5c, OMFP fluorescence. inhibition, % at 6.7 µM. 4% of 1,900 active. AID 2360;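 active = mean PP5 inhibition over triplicate wells above about 9.5% taken from the earlier PP1 screen, limit read from the data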
* = called active by the depositor; i = inactive; ? = inconclusive; . = not tested or not shown. A selection: hits, their analogues and other compounds. The true share with any hit is near 1.7%.

SMILES	PP1 counter	HTR2A ag	GASC-1 inh	T cell modulator	PP5 inh	PP1 inh confirm	PP5 counter
COc1ccc(OC)c(S(=O)(=O)N2CCC(C(=O)Nc3cccc(C)c3C)CC2)c1	1.7	-4.3	-8.6	314.6	-0.4	.	.
CC[C@]12c3[nH]c4cc(-c5ccco5)ccc4c3CCN1C(=O)[C@@H](CC(=O)NCCCOC)C[C@@H]2C(=O)N1CCN(C(=O)c2ccco2)CC1	.	0.4	.	.	.	.	.
O=C(Cn1nnc(-c2ccccc2)n1)NCc1ccco1	-2.5	2.4	-8.8	238.8	-1.5	.	.
COc1cc(/C=N/NC(=O)COc2c(C)cc([N+](=O)[O-])cc2C)ccc1OC(=O)c1ccccc1Br	21.1*	3.2	-4.5	262.8	2.2	17.4*	0.0
Cc1cc(Cl)ccc1Oc1ccc(C(N)=O)cc1[N+](=O)[O-]	3.5	9.2	-4.1	106.7	3.5	.	.
O=[N+]([O-])c1ccc(CSc2ccc(S(=O)(=O)N3CCCCC3)cn2)cc1	.	-2.1	10.8	599.5	.	.	.
COc1ccc(NC(=O)Nc2cccc3c2O[C@@H](CN(C)CC2CCCCC2)[C@@H](C)CN([C@H](C)CO)C3=O)cc1	.	1.5	-2.1	359.1	.	.	.
Cn1c(=O)c(C(=O)NNC(=O)c2ccccc2Br)c(O)c2ccccc21	19.6*	5.7	-3.7	244.7	1.5	14.9	-2.8
O=C(COc1ccc(F)c(Cl)c1)N1CCCCCCC1	-3.0	0.9	-6.8	199.8	5.3	.	.
Cc1ccc([C@@H]2CC=C(C(=O)O)[C@H](c3ccc(Cl)cc3)N2S(=O)(=O)c2ccc(C)cc2)cc1	10.6	3.0	2.7	525.9	3.0	.	.
NC(=O)CC(NC(=O)Cc1ccc(Br)cc1)c1ccc(NCCOc2ccccc2)c([N+](=O)[O-])c1 (configuration not stated)	19.9*	-4.3	-1.3	339.6	1.3	25.8*	-3.6
COc1ccc(Sc2nc(-c3ccccn3)ncc2OC)cc1	57.0*	-5.1	-6.5	214.1	6.2	55.9*	-0.6
Cc1c(C)c2ccc(OCC(=O)N(C)C3CCS(=O)(=O)C3)c(C)c2oc1=O (configuration not stated)	-1.8	-1.8	7.8	147.3	-2.1	.	.
COc1cc(NC(=O)c2ccc(F)cc2)c(OC)cc1Cl	-1.4	3.6	-7.4	462.2	1.6	.	.
CCOc1ccc2oc(C(=O)OCC(=O)N3CCCC(C)C3)c(C)c2c1 (configuration not stated)	0.3	3.4	6.3	452.0	4.2	.	.
COc1ccccc1NC(=S)NCc1ccc2c(c1)cc(C)n2C	4.7	-0.6	-30.3	302.5	2.0	.	.
COc1cccc(/C=C/c2ccc3cccc(O)c3n2)c1	19.0*	-6.9	-13.2	230.2	0.5	18.7*	-1.3
CC(C)(C)OC(=O)NCCCCCc1nnc(SCc2ccccc2)o1	-2.8	-6.3	-2.1	175.8	2.6	.	.
CCCS(=O)(=O)NC(=O)C1(C)CCCN(C(=O)c2cc3ccccc3s2)C1 (configuration not stated)	.	0.9	.	.	.	.	.
CC1(C(=O)NCC(F)(F)F)CCN1C(=O)C1(c2ccccc2)CC1 (configuration not stated)	.	-2.7	.	.	.	.	.
Cc1nn(-c2ccccc2)c2nc(-c3cccs3)cc(C(=O)NN)c12	1.4	5.1	2.6	78.8	2.7	.	.
COc1cnc(-c2ccccn2)nc1Sc1ccc(F)cc1	43.0*	3.5	-6.1	423.8	7.3	51.0*	0.4
Cc1cccc(NC(=O)CCCN2C(=O)C(c3ccccc3)Oc3cccnc32)c1C (configuration not stated)	-1.4	-4.5	-16.5	133.1	-0.6	.	.
CCn1nc([N+](=O)[O-])c(C(C#N)c2nc3cc(C(F)(F)F)ccc3s2)c(Cl)c1=O (configuration not stated)	22.3*	2.8	10.9	116.4	6.7	22.1*	4.7
Cc1nn(-c2ccccc2)c(Cl)c1/C=N/NC(=O)CCNc1n[nH]c(=O)[nH]c1=O	-2.8	.	-4.3	74.2	-0.3	.	.
SMILES	PP1 counter	HTR2A ag	GASC-1 inh	T cell modulator	PP5 inh	PP1 inh confirm	PP5 counter
COc1cc(/C=C/c2ccc3cccc(O)c3n2)cc(Cl)c1OC	18.1*	-6.1	1.9	333.2	0.2	26.4*	1.0
C[C@@H](NC(=O)c1nc[nH]c1C(=O)N[C@@H](Cc1ccccc1)C(=O)OCc1ccccc1)c1ccccc1	7.7	-0.2	40.6	742.0	-4.3	.	.
CC(C)c1cc(-c2cc(-c3ccc(Cl)cc3)on2)nc(NCC2CC2)n1	4.3	-3.1	-32.0	i	0.5	.	.
O=C(CN1C(=O)/C(=C2\SC(=S)N(CCS(=O)(=O)O)C2=O)c2ccccc21)Nc1cccc(Br)c1	36.6*	-4.0	3.5	424.9	1.8	38.8*	-1.6
COc1cccc(C(=O)Nc2cccc(C(=O)NC3=NN(c4c(Cl)cc(Cl)cc4Cl)C(=O)C3)c2)c1	29.2*	0.3	-3.7	102.4	0.0	1.6	-4.0
CCCCCCCC[n+]1cccc(C(=O)N(CC)CC)c1	-2.0	2.6	-13.1	548.6	-1.5	.	.
CN(CC(O)CON=C1c2ccccc2-c2ccccc21)S(=O)(=O)c1ccc(Br)cc1 (configuration not stated)	40.5*	10.8	-3.5	193.5	3.0	-1.7	-2.5
COc1cccc(/C=N/NC(=O)c2ccc(-c3ccccc3)cc2)c1O	22.0*	-1.5	12.6	481.0	1.8	24.8*	2.0
Cc1cc2nc(-c3ccc(SCC(=O)Nc4ccc(S(=O)(=O)N5CCCC5)cc4)nc3)[nH]c2cc1C	34.9*	-2.3	2.5	189.9	0.9	34.2*	-1.8
O=C(Nc1nc(-c2cccnc2)cs1)c1ccccc1Cl	19.8*	2.9	-16.1	253.1	-0.3	23.4*	-6.3
COc1ccc2cc(OCC(=O)NNC(=O)Nc3ccc(C(C)=O)cc3)ccc2c1	43.4*	-3.7	-22.5	234.3	1.2	40.5*	-2.2
CCN(CC)C(=O)C1CCN(S(=O)(=O)c2cccc3nonc23)CC1	0.2	4.3	-12.9	522.2	0.1	.	.
COc1ccc(/C=C/c2ccc3cccc(O)c3n2)c(OC)c1OC	12.1	-32.1	-2.1	278.0	5.0	.	.
CN(C)CCCN=Cc1c(-c2ccccc2)[nH]n(-c2nc3ccccc3s2)c1=O	25.8*	-2.7	3.5	299.3	2.9	4.2	-3.2
Cc1ccc2nc(N3C(=O)C(O)=C(C(=O)c4ccco4)C3c3ccc(C)o3)sc2c1 (configuration not stated)	25.6*	4.2	-4.4	428.1	2.2	24.9*	-0.4
Cc1sc2nc(COC(=O)c3cccc(S(=O)(=O)N(C)c4ccccc4)c3)[nH]c(=O)c2c1C	20.9*	0.1	-2.7	404.3	0.2	25.4*	-2.4
Nc1nc(N)c2cc(Sc3ccc4ccccc4c3)ccc2n1	22.5*	4.9	-6.2	345.6	0.5	11.4	0.5
O=C(Cc1ccccc1)N/N=C/c1ccccc1OCc1ccc(Cl)cc1	20.9*	-3.0	2.6	253.8	2.5	-0.8	1.8
CCOC(=O)C1=C(C)N(C)C(=S)NC1c1ccc(Cl)cc1Cl (configuration not stated)	-2.4	7.6	-4.1	712.9	2.3	.	.
